Data reported in ChEMBL document CHEMBL1158631, “Discovery of novel 1-phenyl-cycloalkane carbamides as potent and selective influenza fusion inhibitors” (Bioorg Med Chem Lett, 2010).

Test: Cytotoxicity against MDCK cells
Format: cell-based, Canis lupus familiaris
Settings: dog; call rule not given here
In short: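 Uninfected MDCK cells were exposed to compounds. CC50 is the concentration inhibiting 50% of MDCK cell growth relative to control.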

Structure (SMILES) | CC50
O=C(Nc1ccccc1)C1(c2ccccc2)CCCC1 | > 100 µM
COc1ccc(C2(C(=O)N(C)c3ccccc3)CCCC2)cc1 | 69 µM
CN(C(=O)C1(c2ccc(Cl)cc2)CCCCC1)c1ccccc1 | 7.4 µM
O=C(N1CCCCC1)C1(c2ccccc2)CCCC1 | > 100 µM
CN(C(=O)C1(c2ccccc2)CCCC1)c1cccc(C#N)c1 | 56 µM
CC1(C)C[C@H](O)C[C@](C)(CNC(=O)c2cc(Cl)ccc2O)C1 | > 50 µM
COC(=O)[C@@]1(C)CCC[C@]2(C)c3cc(OC)ccc3C(=O)C[C@@H]12 | 67 µM
O=C(N1CCCc2ccccc21)C1(c2ccccc2)CCCC1 | 24 µM
CN(C(=O)C1(c2cccc(C(F)(F)F)c2)CCCC1)c1ccccc1 | 20 µM
CN(C(=O)C1(c2ccccc2)CCCC1)c1ccc(C#N)cc1 | > 100 µM
CN(C(=O)C1(c2ccc(Cl)cc2)CCC1)c1ccccc1 | 24 µM
CN(C(=O)C1(c2ccccc2)CCCC1)c1cccc(Cl)c1 | 17 µM
CCN(C(=O)C1(c2ccccc2)CCCC1)c1ccccc1 | 56 µM
CN(C(=O)C1(c2ccccc2)CCCC1)C1CCCCC1 | 21 µM
CN(C(=O)C1(c2ccc(Cl)cc2)CCCC1)c1ccccc1 | 21 µM
O=C(N(CCO)c1ccccc1)C1(c2ccccc2)CCCC1 | 79 µM
CN(C(=O)C1(c2ccccc2)CCCC1)c1cccnc1 | > 100 µM
CN(C(=O)C1(c2ccccc2)CCCC1)c1ccc(C(F)(F)F)cc1 | 21 µM
CN(C(=O)C1(c2ccccc2)CCCC1)c1ccccc1Cl | 23 µM
CN(C(=O)C1(c2ccc(Cl)cc2)CC1)c1ccccc1 | 49 µM
CN(C(=O)C1(c2ccccc2)CCCC1)c1ccccc1 | 52 µM
O=C(N1CCOCC1)C1(c2ccccc2)CCCC1 | > 100 µM
CN(C(=O)C1(c2ccccc2)CCCC1)c1ccc(Cl)cc1 | 20 µM

Test: Toxicity assessed as haemolysis in chicken RBC
Format: cell-based, Gallus gallus, Erythrocyte
Settings: Gallus gallus, Erythrocyte; read-out: IC50

Structure (SMILES) | IC50
O=C(N1CCCCC1)C1(c2ccccc2)CCCC1 | 2.2 µM
CC1(C)C[C@H](O)C[C@](C)(CNC(=O)c2cc(Cl)ccc2O)C1 | 0.53 µM
COC(=O)[C@@]1(C)CCC[C@]2(C)c3cc(OC)ccc3C(=O)C[C@@H]12 | 3.2 µM

Same assay, conditions: erythrocyte

Structure (SMILES) | IC50
O=C(N1CCOCC1)C1(c2ccccc2)CCCC1 | Not Active

Test: Antiviral activity against Influenza A virus (A/Weiss/43 (H1N1)) infected in MDCK cells assessed as inhibition of virus-induced cytopathic effect
Format: functional, organism-based, Influenza A virus (A/Weiss/1943(H1N1))
Settings: not given
In short: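 MDCK cells infected with influenza A/Weiss/43 (H1N1). Compounds were titrated at multiple doses after a primary single-dose screen. The read-out was protection from viral cytopathic effect, and EC50 is the concentration inhibiting 50% of cytopathic effect. Values are means of triplicate or of at least duplicate experiments.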

Structure (SMILES) | EC50
O=C(Nc1ccccc1)C1(c2ccccc2)CCCC1 | > 100 µM
COc1ccc(C2(C(=O)N(C)c3ccccc3)CCCC2)cc1 | 0.75 µM
CN(C(=O)C1(c2ccc(Cl)cc2)CCCCC1)c1ccccc1 | > 10 µM
O=C(N1CCCCC1)C1(c2ccccc2)CCCC1 | 2.1 µM
CN(C(=O)C1(c2ccccc2)CCCC1)c1cccc(C#N)c1 | 0.73 µM
CC1(C)C[C@H](O)C[C@](C)(CNC(=O)c2cc(Cl)ccc2O)C1 | 0.06 µM
COC(=O)[C@@]1(C)CCC[C@]2(C)c3cc(OC)ccc3C(=O)C[C@@H]12 | 0.89 µM
O=C(N1CCCc2ccccc21)C1(c2ccccc2)CCCC1 | > 100 µM
CN(C(=O)C1(c2cccc(C(F)(F)F)c2)CCCC1)c1ccccc1 | 2.26 µM
CN(C(=O)C1(c2ccccc2)CCCC1)c1ccc(C#N)cc1 | 0.098 µM
CN(C(=O)C1(c2ccc(Cl)cc2)CCC1)c1ccccc1 | 0.27 µM
CN(C(=O)C1(c2ccccc2)CCCC1)c1cccc(Cl)c1 | 0.46 µM
CCN(C(=O)C1(c2ccccc2)CCCC1)c1ccccc1 | 0.26 µM
CN(C(=O)C1(c2ccccc2)CCCC1)C1CCCCC1 | 0.45 µM
CN(C(=O)C1(c2ccc(Cl)cc2)CCCC1)c1ccccc1 | 0.19 µM
O=C(N(CCO)c1ccccc1)C1(c2ccccc2)CCCC1 | 0.58 µM
CN(C(=O)C1(c2ccccc2)CCCC1)c1cccnc1 | 16.4 µM
CN(C(=O)C1(c2ccccc2)CCCC1)c1ccc(C(F)(F)F)cc1 | 2.12 µM
CN(C(=O)C1(c2ccccc2)CCCC1)c1ccccc1Cl | 0.18 µM
CN(C(=O)C1(c2ccc(Cl)cc2)CC1)c1ccccc1 | 1.86 µM
CN(C(=O)C1(c2ccccc2)CCCC1)c1ccccc1 | 0.24 µM
O=C(N1CCOCC1)C1(c2ccccc2)CCCC1 | 27.9 µM
CN(C(=O)C1(c2ccccc2)CCCC1)c1ccc(Cl)cc1 | 0.08 µM
